Where “and” joins values, the source holds several entries; their conditions need not be identical. Identical values can stand only once.
The compounds below were run on Mycobacterium tuberculosis (assay: Minimum inhibitory concentration against Mycobacterium tuberculosis H37Rv (ATCC 27294) in BACTEC 6A medium).
Type: functional
Outline: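 M. tuberculosis H37Rv ATCC 27294 tested in the BACTEC 460 radiometric system in BACTEC 6A medium. Percent inhibition = 1 − (growth index of test sample / growth index of control) × 100. MIC taken as the lowest concentration inhibiting 99% of the inoculum.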
With `Sc1nc(-c2cccnc2)no1` the MIC was > 1600 µM and > 286 µg/mL.
For `CC(C)(C)C(=O)OCn1c(-c2cnccn2)noc1=O`, the MIC was 200 µM and 56 µg/mL.
With `CC(C)(C)C(=O)OCSc1nc(-c2cccnc2)no1` the MIC was 200 µM and 59 µg/mL.
`Oc1nc(-c2cccnc2)no1` was tested, and the MIC was > 1600 µM and > 261 µg/mL.
With `O=c1oc(-c2cccnc2)ns1` the MIC was 25 µM and 4.5 µg/mL.
With `Sc1nc(-c2ccncc2)no1` the MIC was > 1600 µM and > 286 µg/mL.
For `O=c1oc(-c2ccncc2)ns1`, the MIC was 50 µM and 9 µg/mL.
For `Oc1nc(-c2ccncc2)no1`, the MIC was > 1600 µM and > 261 µg/mL.
With `CC(C)(C)C(=O)OCn1nnnc1-c1cnccn1` the MIC was 50 µM and 13 µg/mL.
For `NC(=O)c1cnccn1` [PYRAZINAMIDE], the MIC was 400 µM and 49 µg/mL.
For `CC(C)(C)C(=O)OCSc1nc(-c2ccncc2)no1`, the MIC was 200 µM and 59 µg/mL.
`CC(C)(C)C(=O)OCSc1nc(-c2cnccn2)no1` was tested, and the MIC was 400 µM and 118 µg/mL.
`CC(C)(C)C(=O)OCn1c(-c2ccncc2)noc1=O` was tested, and the MIC was 50 µM and 14 µg/mL.
`CC(C)(C)C(=O)OCn1c(-c2cccnc2)noc1=O` was tested, and the MIC was 100 µM and 28 µg/mL.
`Sc1nc(-c2cnccn2)no1` was tested, and the MIC was 1600 µM and 288 µg/mL.
`O=c1oc(-c2cnccn2)ns1` was tested, and the MIC was 25 µM and 4.5 µg/mL.
With `NNC(=O)c1ccncc1` [ISONIAZID] the MIC was 0.15 µM and 0.018 µg/mL.
For `Oc1nc(-c2cnccn2)no1`, the MIC was 800 µM and 131 µg/mL.
